Test results taken from ChEMBL document CHEMBL3758104, “Reinvestigating Old Pharmacophores: Are 4-Aminoquinolines and Tetraoxanes Potential Two-Stage Antimalarials?” (J Med Chem, 2016).
The source made the active and inactive calls. No cut-off for these calls is given here.

Key:
Plasmodium berghei [1] = assay: Antimalarial activity against sporozoite stage of Plasmodium berghei infected in human Huh7 cells assessed as remaining parasite infection at 10 uM pre-incubated for 24 hrs followed by parasite infection measured after 48 hrs by bioluminescence assay; settings: Huh-7
[2] = Half life in human liver microsomes at 1 uM by LC-MS/MS analysis; assay type: ADME
Mus musculus [3] = assay: Toxicity in Plasmodium berghei ANKA infected C57Bl6 mouse at 160 mg/kg/day, po administered for 3 days measured 2 times a day for 31 days; assay type: organism-based; settings: in vivo, 744 h
[4] = Half life in mouse liver microsomes at 1 uM by LC-MS/MS analysis; assay type: ADME
HepG2 = assay: Cytotoxicity against human HepG2 cells after 48 hrs by MTT assay; assay type: cell-based; settings: HepG2, 48 h
Plasmodium falciparum [5] = assay: Antimalarial activity against chloroquine-resistant Plasmodium falciparum W2 after 48 hrs by [3H]hypoxanthine incorporation assay; assay type: functional, organism-based
Method in brief: (§1)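 P. falciparum D6 (Sierra I/UNC clone), W2 (Indochina I clone), TM91C235 (South-East Asian clone) cultured with compound; growth inhibition by [3H]hypoxanthine incorporation (modified Desjardins/Milhous method). Chloroquine, mefloquine, artemisinin as positive controls. IC50 in nM; technical triplicates, curve fits R2 0.96–1.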

Plasmodium berghei [6] = assay: Antimalarial activity against Plasmodium berghei ANKA infected in C57Bl6 mouse at 160 mg/kg/day, po measured on day 3 to 5 by Thompson test; assay type: functional
Plasmodium falciparum [7] = assay: Antimalarial activity against mutidrug resistant Plasmodium falciparum TM91C235 after 48 hrs by [3H]hypoxanthine incorporation assay; assay type: functional, organism-based
Method in brief: as §1

[8] = Selectivity index, ratio of IC50 for human HepG2 cells to IC50 for chloroquine susceptible Plasmodium falciparum D6; assay type: toxicity, cell-based; settings: read-out: Ratio IC50
Plasmodium falciparum [9] = assay: Antimalarial activity against chloroquine-susceptible Plasmodium falciparum D6 after 48 hrs by [3H]hypoxanthine incorporation assay; assay type: functional, organism-based
Method in brief: as §1

Plasmodium berghei [10] = assay: Antimalarial activity against Plasmodium berghei ANKA infected in C57Bl6 mouse assessed as reduction of parasitemia at 160 mg/kg/day, po administered for day 3 to 5 measured on day 6 to 14 by Thompson test; assay type: functional, organism-based
Method in brief: (§2)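 Modified Thompson test: C57Bl6 female mice inoculated intraperitoneally on day 0 with 1×10^6 P. berghei ANKA-infected erythrocytes; compound suspended in 0.5% hydroxyethylcellulose–0.1% Tween 80, given orally once daily on days 3, 4 and 5 post infection. Parasitemia by Giemsa-stained thin tail-blood smears on days 0, 3, 6, 10, 13, 17, 20, 24, 27, 31. Cure = survival without parasitemia to day 31.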

Plasmodium berghei [11] = assay: Antimalarial activity against sporozoite stage of Plasmodium […] infected in human HepG2 cells; assay type: functional, organism-based
[12] = Inhibition of beta hematin formation measured as hemin equivalent after 18 hrs; assay type: physicochemical
Method in brief: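 Hemin (16 mM in DMSO) mixed with compound at 0.125–5 mol equiv to hemin, plus water and 8 M acetate buffer pH 5.2, 25% DMSO final. Incubated 18 h at 37 °C. Pellet washed with DMSO, dissolved in 0.1 M NaOH, absorbance read at 405 nm (corrected at 670 nm) against a hemin calibration.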

Plasmodium berghei [13] = assay: Antimalarial activity against sporozoite stage of Plasmodium berghei infected in human Huh7 cells assessed as remaining parasite infection at 5 uM pre-incubated for 24 hrs followed by parasite infection measured after 48 hrs by bioluminescence assay; settings: Huh-7
Plasmodium berghei [14] = assay: Antimalarial activity against sporozoite stage of Plasmodium berghei infected in human Huh7 cells assessed as inhibition of parasite infection pre-incubated for 24 hrs followed by parasite infection measured after 48 hrs by bioluminescence assay; assay type: functional, organism-based; settings: Huh-7
Plasmodium falciparum [15] = assay: Antimalarial activity against 4th to 5th gametocyte stage of Plasmodium falciparum 3D7elo1-pfs16-CBG99 assessed as inhibition of gametocyte viability by luciferase reporter gene assay; assay type: functional, organism-based
Method in brief: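 Stage IV–V gametocytes of luciferase-expressing 3D7elo1-pfs16-CBG99 strain (CBG99 under pfs16 promoter); luciferase activity as viability read-out. Viability = 100×(treated−blank)/(untreated−blank), blank = 100 nM epoxomicin-treated sample. Epoxomicin and dihydroartemisinin as positive controls. IC50 from nonlinear regression of dose–response; mean of three experiments in duplicate.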

Plasmodium berghei [16] = assay: Antimalarial activity against Plasmodium berghei ANKA infected in po dosed C57Bl6 mouse administered on day 3 to 5 by Thompson test; assay type: functional
Method in brief: as §2

Plasmodium berghei [17] = assay: Antimalarial activity against Plasmodium berghei ANKA infected in C57Bl6 mouse assessed as reduction of parasitemia at 160 mg/kg/day, po administered for day 3 to 5 measured on day 6 by Thompson test; assay type: functional, organism-based
Method in brief: as §2

Plasmodium berghei [18] = assay: Antimalarial activity against Plasmodium berghei ANKA infected in C57Bl6 mouse assessed as reduction of parasitemia at 160 mg/kg/day, po administered for day 3 to 5 measured after 10 to 14 days by Thompson test; assay type: functional, organism-based
Method in brief: as §2

Plasmodium berghei [19] = assay: Antimalarial activity against Plasmodium berghei ANKA infected in C57Bl6 mouse at 40 mg/kg/day, po on days 3 to 5 by Thompson test; assay type: functional
RAW264.7 = assay: Cytotoxicity against mouse RAW264.7 cells; assay type: cell-based
[20] = Selectivity index, ratio of IC50 for mouse RAW 264.7 cells to IC50 for chloroquine susceptible Plasmodium falciparum D6; assay type: toxicity; settings: read-out: Ratio IC50
Plasmodium berghei [21] = assay: Antimalarial activity against Plasmodium berghei ANKA infected in C57Bl6 mouse at 80 mg/kg/day, po measured on day 3 to 5 by Thompson test; assay type: functional
Plasmodium berghei [22] = assay: Antimalarial activity against Plasmodium berghei ANKA infected in C57Bl6 mouse assessed as increase in cure rate at 80 mg/kg/day, po administered for day 3 to 5 by Thompson test; assay type: functional, organism-based
Method in brief: as §2

Plasmodium berghei [23] = assay: Antimalarial activity against Plasmodium berghei ANKA infected in C57Bl6 mouse assessed as increase in survival rate at 80 mg/kg/day, po administered for day 3 to 5 by Thompson test; assay type: functional, organism-based
Method in brief: as §2

Mus musculus [24] = assay: Toxicity in Plasmodium berghei ANKA infected C57Bl6 mouse at 80 mg/kg/day, po administered for 3 days measured 2 times a day for 31 days; assay type: organism-based; settings: in vivo, 744 h

SMILES | half-life at 1 µM [2] [min] | Activity (Mus musculus [3]) | half-life at 1 µM [4] [min] | IC50 (Plasmodium falciparum [5]) [nM] | IC50 (Plasmodium falciparum [7]) [nM] | selectivity ratio [8] | IC50 (Plasmodium falciparum [9]) [nM] | other results
COc1cc(NC(C)CCCN)c2ncccc2c1 (configuration not stated) [PRIMAQUINE] |  |  |  |  |  |  |  | % infection at 10 µM (Plasmodium berghei [1]): 62%
CC(CCCNCCC12CC3CC(CC(C3)C1)C2)Nc1ccnc2cc(Cl)ccc12 (configuration not stated) | 60 | Non-toxic | 60 | 26 | 14 | 1900 | 7 | IC50 (HepG2): 13.3 µM; MST (Plasmodium berghei [6]): 21.4 days; Activity (Plasmodium berghei [10]): Active
C[C@H]1[C@H](N2CCS(=O)(=O)CC2)O[C@@H]2O[C@@]3(C)CC[C@H]4[C@H](C)CC[C@@H]1[C@@]24OO3 [ARTEMIFONE] |  |  |  |  |  |  |  | IC50 (Plasmodium berghei [11]): 0.04 µM
CCN(CC)CCCC(C)Nc1c(F)cnc2cc(Cl)ccc12 (configuration not stated) |  | Non-toxic |  |  |  |  |  | IC50 [12]: 1.07 equiv; % infection at 5 µM (Plasmodium berghei [13]): 35%; MST (Plasmodium berghei [6]): 16.8 days; IC50 (Plasmodium berghei [14]): 1000 nM
CC[C@H](C)[C@H](NC(=O)[C@H]([C@@H](C)CC)N(C)C(C)=O)C(=O)N[C@H](C(=O)N[C@@H](CC(C)C)C(=O)[C@@]1(C)CO1)[C@@H](C)O [EPOXOMYCIN] |  |  |  |  |  |  |  | IC50 (Plasmodium falciparum [15]): 11.8 nM
Clc1ccc2c(NCCNCC34CC5CC(CC(C5)C3)C4)ccnc2c1 |  | Non-toxic |  |  |  |  |  | MAC (Plasmodium berghei [16]): 40 mg/kg/day; Activity (Plasmodium berghei [17]): Active; Activity (Plasmodium berghei [18]): inactive; MST (Plasmodium berghei [19]): >21.4 days
CC(CNCC12CC3CC(CC(C3)C1)C2)Nc1ccnc2cc(Cl)ccc12 (configuration not stated) | 11 |  | 10 | 3 | 1 |  | 1 | IC50 (RAW264.7): 2.9 µM; selectivity ratio [20]: 2900
CC(CCNCC12CC3CC(CC(C3)C1)C2)Nc1ccnc2ccccc12 (configuration not stated) | 60 | Non-toxic | 60 | 185 | 135 | 136 | 17 | IC50 [12]: 1.22 equiv; IC50 (HepG2): 2.32 µM; MST (Plasmodium berghei [21]): 15.2 days; Activity (Plasmodium berghei [22]): inactive
CCN(CC)CCCC(C)Nc1nc2cc(Cl)ccc2cc1F (configuration not stated) |  |  |  |  |  |  |  | IC50 [12]: 2.43 equiv; % infection at 5 µM (Plasmodium berghei [13]): 40%; IC50 (Plasmodium berghei [14]): 1000 nM
CC(CCNCCC12CC3CC(CC(C3)C1)C2)Nc1ccnc2cc(Cl)ccc12 (configuration not stated) | 60 |  | 60 | 13 | 13 | 1870 | 13 | % infection at 5 µM (Plasmodium berghei [13]): 8%; IC50 (HepG2): 24.3 µM; IC50 (Plasmodium berghei [14]): 2500 nM
Fc1ccc2scc(CNCCCNc3ccnc4cc(Cl)ccc34)c2c1 |  | Toxic |  |  |  |  |  | Activity (Plasmodium berghei [23]): inactive; MST (Plasmodium berghei [21]): 14 days; Activity (Mus musculus [24]): Non-toxic; Activity (Plasmodium berghei [22]): inactive
C[C@@H]1CC[C@H]2[C@@H](C)C(=O)O[C@@H]3O[C@@]4(C)CC[C@@H]1[C@]32OO4 [ARTEMISININ] |  |  |  | 7 | 13 |  | 9 | IC50 (Plasmodium berghei [11]): 12 µM
CCN(CC)CCCC(C)Nc1ccnc2cc(Cl)ccc12 (configuration not stated) [CHLOROQUINE] |  |  |  |  |  |  |  | IC50 (Plasmodium berghei [11]): 9 µM; MST (Plasmodium berghei [6]): >31 days; MST (Plasmodium berghei [21]): 25.6 days
CC(CNc1ccnc2cc(Cl)ccc12)NCC12CC3CC(CC(C3)C1)C2 (configuration not stated) | 13 |  | 10 | 10 | 9 |  | 2 | IC50 (RAW264.7): 3.77 µM; selectivity ratio [20]: 1890
O=C1C(O)=C([C@H]2CC[C@H](c3ccc(Cl)cc3)CC2)C(=O)c2ccccc21 [ATOVAQUONE] |  |  |  |  |  |  |  | IC50 (Plasmodium berghei [11]): 0.022 µM
CC(CNCCC12CC3CC(CC(C3)C1)C2)Nc1ccnc2cc(Cl)ccc12 (configuration not stated) | 57 | Non-toxic | 60 | 4 | 1 |  | 1 | MST (Plasmodium berghei [6]): 27.6 days; IC50 (RAW264.7): 2.91 µM; Activity (Plasmodium berghei [17]): Active; Activity (Plasmodium berghei [18]): inactive; selectivity ratio [20]: 2910
CC(CNc1ccnc2cc(Cl)ccc12)NCCC12CC3CC(CC(C3)C1)C2 (configuration not stated) | 27 | Non-toxic | 60 | 7 | 7 | 4190 | 6 | IC50 (HepG2): 25.1 µM; MAC (Plasmodium berghei [16]): 80 mg/kg/day; Activity (Plasmodium berghei [17]): Active; MST (Plasmodium berghei [21]): 15.3 days; Activity (Plasmodium berghei [18]): inactive
C[C@H]1[C@@H](O)O[C@@H]2O[C@@]3(C)CC[C@H]4[C@H](C)CC[C@@H]1[C@@]24OO3 [ARTENIMOL] |  |  |  |  |  |  |  | IC50 (Plasmodium falciparum [15]): 440 nM
CC(NCCCNc1ccnc2cc(Cl)ccc12)C12CC3CC(CC(C3)C1)C2 (configuration not stated) | 16 |  | 11 | 22 | 15 | 790 | 4 | IC50 (RAW264.7): 3.16 µM
CC(CCNCC12CC3CC(CC(C3)C1)C2)Nc1c(F)cnc2ccccc12 (configuration not stated) |  | Non-toxic |  | 157 | 259 | 3 | 60 | IC50 [12]: 0.61 equiv; MST (Plasmodium berghei [21]): 12.8 days; Activity (Plasmodium berghei [22]): inactive
